Tests used:
RN2 cells = assay: Proliferation assay; assay type: cell-based, murine; conditions: Mus musculus, 72 h
In short: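 Murine RN2 cells were seeded at 2,500/well and exposed to ≥5 two-fold dilutions (top 50 μM, 0.1% DMSO final) in triplicate wells, with ≥2 biological replicates, for 72 h. MTS reagent was added for 1.25 h at 37°C and absorbance read at 490 nm. Values were normalized to DMSO wells and GI50 fitted. Error bars are SEM.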

WDR5 [1] = assay: Surface plasmon resonance direct affinity measurement; assay type: binding, Human
In short: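 Enhanced SPR (eSPR) was run externally using purified WDR5 supplied by the authors. Test compounds were prepared as 30 mM DMSO stock solutions.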

MV4:11 cells [2] = assay: Induction of apoptosis; assay type: cell-based, human; conditions: 2 μM, up to 6 days
In short: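 MV4:11 cells were exposed 0–6 days to 2 μM test compound, negative control or 0.1% DMSO, with medium and compound refreshed on day 3. Camptothecin (2 μM, 4 h) served as positive control. 5 × 10^5 cells were stained with Alexa Fluor488–annexin V for 15 min, then propidium iodide for 10 min. Flow cytometry recorded ≥10,000 events, with doublet exclusion and quadrants set on unstained cells. Annexin V+/PI− % is from three biological replicates, SEM.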

THP-1 cells = assay: Proliferation assay; assay type: cell-based; conditions: Homo sapiens, THP-1, 72 h
In short: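 THP-1 cells were grown in RPMI-1640 with 0.05 mM 2-mercaptoethanol and 10% FBS. Cells were plated 5,000/well with ≥5 two-fold dilutions of test compound (top 50 μM, 0.1% DMSO final), in triplicate wells with ≥2 biological replicates.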

[3] = test system: p53 and p21 protein levels in MV4:11 cells; assay: p53/p21 induction western blot; assay type: cell-based, human; conditions: MV4:11, 2 μM, 24 h
In short: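 Treatment lasted 24 h with test compound or its negative control, at 2 μM in MV4:11 and 3 μM in Molm13. Comparators were 2 μM Nutlin-3 or 0.1% DMSO. Four million cells were PBS-washed and lysed 10 min on ice in Kischkel buffer. p53 and p21 were detected by western blot, with histone H3 as loading control.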

MV4:11 cells [4] = assay: Growth and viability time course; assay type: cell-based, human
WDR5 [5] = biological target: T1, WDR5 (Homo sapiens, UniProt P61964); assay: Western blot of endogenous WDR5 levels; assay type: cell-based; conditions: MV4:11, 4 µM, 24 hours
Molm13 cells = assay: Proliferation assay; assay type: cell-based; conditions: Homo sapiens, MOLM-13, 72 h
In short: (§1)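 CellTiter-Glo, 5,000 cells/well. Cells received 0.1% DMSO or at least five two-fold dilutions of test compound (top 50 μM, final DMSO 0.1%), in triplicate wells and ≥2 biological replicates, for 72 h at 37°C. Reagent was added after equilibration to RT, with 30 min dark incubation before luminescence. Signals were normalized to DMSO wells and GI50 obtained by curve fitting. Curve error bars are SEM.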

NOMO-1 cells = assay: Proliferation assay; assay type: cell-based; conditions: Homo sapiens, NOMO-1, 72 h
In short: as §1

MA93 FLT3-ITD cells = assay: Proliferation assay; assay type: cell-based; conditions: Homo sapiens, 72 h
In short: (§2)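 CellTiter-Glo at 2,000 cells/well. MA93 Ras and MA93 FLT3/ITD were maintained in IMDM/20% FBS. Parental MA93 received IMDM/20% FBS plus 10 ng/mL human SCF, TPO, FLT3L, IL3 and IL6. Dosing used ≥5 two-fold dilutions from 50 μM top, 0.1% DMSO final, in triplicate wells with ≥2 biological replicates. Plates ran 72 h at 37°C, followed by 30 min reagent incubation at RT in the dark. GI50 came from DMSO-normalized luminescence.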

MA93 Ras cells = assay: Proliferation assay; assay type: cell-based; conditions: Homo sapiens, MA9.3RAS, 72 h
In short: as §2

[6] = test system: PARP-1 cleavage in MV4:11 cells; assay: Induction of PARP1 cleavage; assay type: cell-based, human; conditions: 2 μM
In short: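 MV4:11 cells were treated 1, 2, 3 or 6 days with 2 μM test compound, its negative control or 0.1% DMSO. Cleaved PARP-1 was detected by western blot, with histone H3 as loading reference.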

MA93 cells = assay: Proliferation assay; assay type: cell-based; conditions: Homo sapiens, 72 h
In short: as §2

[7] = test system: MV4:11 cells expressing shRNAs against p53; assay: Proliferation assay in MV4:11 cells expressing p53 or scrambled shRNAs; assay type: cell-based; conditions: Homo sapiens, MV4-11, 72 h, MV4:11 expressing p53 shRNA_941, 3-day treatment
In short: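 Proliferation was measured in MV4:11 cells carrying scrambled, p53 sh_427 or p53 sh_941 shRNA. Cells received 3-day test compound treatment in a dose–response series, with GI50 derived from the curves.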

[8] = test system: p53 turnover in MV4:11 cells; assay: Cycloheximide; assay type: cell-based, human; conditions: MV4:11, 2 μM, 24 h before CHX
In short: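 Before the cycloheximide chase, MV4:11 cells were pretreated 24 h with 2 μM test compound, 2 μM Nutlin-3 as comparator, or DMSO only. p53 was then followed by immunoblot.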

[9] = test system: gamma-H2AX in MV4:11 cells; assay: gamma-H2AX immunofluorescence, DNA damage; assay type: cell-based, human; conditions: MV4:11, 4 µM
In short: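 Cells were cytospun onto slides (100,000 cells, 800 rpm, 3 min) and immunostained for γ-H2AX. Mean nuclear γ-H2AX signal was quantified and compared with DMSO by one-way ANOVA with Dunnett's test.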

[10] = test system: ribosome protein gene expression in MV4:11 cells; assay: RT-qPCR quantification of RPG mRNA expression; assay type: cell-based, human; conditions: MV4:11, three days, equal concentrations (4 µM) of OICR-9429 and C6
In short: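 Cells were lysed in Trizol and total RNA isolated on columns with DNase digestion. 1 μg RNA was reverse transcribed with MuLV reverse transcriptase in 20 μl, then diluted three-fold in nuclease-free water before qPCR.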

WDR5 [11] = biological target: T1, WDR5; assay: 10-mer-Thr-FAM peptide TR-FRET competition assay; assay type: binding; conditions: Kd, corresponds to TR-FRET Ki of Table S1
K562 cells = assay: Proliferation assay; assay type: cell-based; conditions: Homo sapiens, K562, 72 h
In short: as §1

MV4:11 cells [12] = assay: Proliferation assay; assay type: cell-based, human; conditions: MV4:11, 3 days, mean with SEM
In short: as §1

Cc1nc(F)ccc1-c1cc(Cn2ccn(C)c2=N)cc(C(=O)NCc2ccc(Cl)c(Cl)c2)c1 [Compound C6, N-(3,4-Dichlorobenzyl)-3-(6-fluoro-2-methylpyridin-3-yl)-5-((2-imino-3-methyl-2,3-dihydro-1H-imidazol-1-yl)methyl)benzamide]
GI50 (RN2 cells): 11.2 ± 1.48 µM
SPR affinity for WDR5 relative to values calculated by TR-FRET (WDR5 [1]): ≤ 2 fold
annexin V staining, apoptotic cells (MV4:11 cells [2]): appearance of apoptotic cells
GI50 (THP-1 cells): > 50 µM
p53 and p21 protein induction [3]: moderately induces p53
inhibition of proliferation, live cells over time (MV4:11 cells [4]; 2 μM (GI50 concentration), 1-6 days): inhibition of proliferation can be detected within a few days of treatment
cellular viability over time (MV4:11 cells [4]; 2 μM, between 2 and 6 days of treatment): progressive decrease in cellular viability
WDR5 protein levels (WDR5 [5]): no measurable effect on WDR5 levels
GI50 (Molm13 cells): 6.43 ± 0.683 µM
GI50 (NOMO-1 cells): > 50 µM
GI50 (MA93 FLT3-ITD cells): 2470 ± 137 nM
GI50 (MA93 Ras cells): 20.8 ± 2.62 µM
time to detection of cleaved PARP-1 [6]: ≤ 24 h
GI50 (MA93 cells): 5.04 ± 0.431 µM
GI50 [7]: 15 µM
p53 turnover in CHX chase [8]: no detectable effects on p53 turnover
DNA damage response, accumulation of γ-H2AX foci [9]: does not induce a robust DNA damage response
transcription of RPGs [10]: inhibited the transcription of RPGs
Kd (WDR5 [11]): ~0.1 nM
GI50 (K562 cells): 25.4 ± 2.07 µM
GI50 (MV4:11 cells [12]; Homo sapiens, MV4-11, 72 h): 2000 nM
GI50 (MV4:11 cells [12]): 3200 ± 213 nM

Reference: paper PMC6448596 (Cell reports, 2019)
